According to the RNAGym collection of RNA variant scans (doi:10.1002/anie.201605470):

B1: Osa-1-4 twister ribozyme (parent)
chain: CCGCCUAACACUGCCAAUGCCGGUCCCAAGCCCGGAUAAAAGUGGAGGGGGCGG

Variants of: B1
Test: self-cleavage, relative activity (ratio to wild type); higher = more cleavage; co-transcriptional
Procedure, shortened: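 A DNA template was synthesised for a 54-nucleotide twister ribozyme from Oryza sativa, with 97 % wild-type base and 1 % of each other base at each of the 48 positions downstream of the cleavage site. The ribozyme cleaved itself co-transcriptionally during 2 h of in vitro transcription at 37 °C. Reverse transcription with a template-switching oligonucleotide, PCR amplification and deep sequencing followed, and cleavage status came from reads with or without upstream sequence. Relative activity is the fraction cleaved normalised to wild type.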

| Variant | self-cleavage |
| --- | --- |
| CCGCCUAACACUGCCAAUGCCGGUCCCAAUCCCGGGUAAAAGUGGAGGGGGCGG | 0.05 |
| CCGCCUAACACUGCCAAUGCCGGUCCCAACCCCGGGUAAAAGUGGAGGGGGCGG | 0.05 |
| CCGCCUAACACUGCCAAUGCCGGUCCCAAACCCGGGUAAAAGUGGAGGGGGCGG | 0.05 |
| CCGCCUAACACUGCCAAUGCCGGUCCCAAGCCCGGGUAAAAGUGUAGGGGGCGG | 0.21 |
| CCGCCUAACACUGCCAAUGCCGGUCCCAAGCCCGGGUAAAAGUGAAGGGGGCGG | 0.54 |
| CCGCCUAACACUGCCAAUGCCGGUCCCAAGCCCGGGUAAAAGUGCAGGGGGCGG | 0.07 |
| CCGCCUAACACUGCCAAUGCCGGUCCCAAGCCCCGGUAAAAGUGGAGGGGGCGG | 0.31 |
| CCGCCUAACACUGCCAAUGCCGGUCCCAAGCCCAGGUAAAAGUGGAGGGGGCGG | 0.91 |
| CCGCCUAACACUGCCAAUGCCGGUCCCAAGCCCUGGUAAAAGUGGAGGGGGCGG | 0.82 |
| CCGCCUAACACAGCCAAUGCCGGUCCCAAGCCCGGGUAAAAGUGGAGGGGGCGG | 0.99 |
| CCGCCUAAGACUGCCAAUGCCGGUCCCAAGCCCGGGUAAAAGUGGAGGGGGCGG | 0.89 |
| CCGCCUAAAACUGCCAAUGCCGGUCCCAAGCCCGGGUAAAAGUGGAGGGGGCGG | 0.53 |
| CCGCCUAAUACUGCCAAUGCCGGUCCCAAGCCCGGGUAAAAGUGGAGGGGGCGG | 0.77 |
| CCGCCUAACACUGCCAAUGGCGGUCCCAAGCCCGGGUAAAAGUGGAGGGGGCGG | 0.12 |
| CCGCCUAACACUGCCAAUGACGGUCCCAAGCCCGGGUAAAAGUGGAGGGGGCGG | 0.87 |
| CCGCCUAACACUGCCAAUGUCGGUCCCAAGCCCGGGUAAAAGUGGAGGGGGCGG | 0.99 |
| CCGCCUAACACUGCCAAUGCCGGUCCCAAGCCCGGGUAAAAGUGGAGGGGGCGC | 1.01 |
| CCGCCUAACACUGCCAAUGCCGGUCCCAAGCCCGGGUAAAAGUGGAGGGGGCGU | 0.98 |
| CCGCCUAACACUGCCAAUGCCGGUCCCAAGCCCGGGUAAAAGUGGAGGGGGCGA | 1.04 |
| CCGCCUAACACUGCCAAUGCCGGUCCCAAGCCCGGGUAAACGUGGAGGGGGCGG | 0.97 |
| CCGCCUAACACUGCCAAUGCCGGUCCCAAGCCCGGGUAAAUGUGGAGGGGGCGG | 0.99 |
| CCGCCUAACACUGCCAAUGCCGGUCCCAAGCCCGGGUAAAGGUGGAGGGGGCGG | 0.89 |
| CCGCCUAACACUGCCAAUGCCGGUCCCAAGCCCGGGUAAAAGUUGAGGGGGCGG | 0.97 |
| CCGCCUAACACUGCCAAUGCCGGUCCCAAGCCCGGGUAAAAGUCGAGGGGGCGG | 0.97 |
| CCGCCUAACACUGCCAAUGCCGGUCCCAAGCCCGGGUAAAAGUAGAGGGGGCGG | 1.01 |

| Variant | self-cleavage |
| --- | --- |
| CCGCCUAACACUGCCAAUGCCGGUCCCAAGCCCGGGUAAAAUUGGAGGGGGCGG | 0.08 |
| CCGCCUAACACUGCCAAUGCCGGUCCCAAGCCCGGGUAAAAAUGGAGGGGGCGG | 0.8 |
| CCGCCUAACACUGCCAAUGCCGGUCCCAAGCCCGGGUAAAACUGGAGGGGGCGG | 0.24 |
| CCGCCUAACACUGCCAAUGCCGGUCCCAAGCCCGGGUAAAAGUGGUGGGGGCGG | 0.1 |
| CCGCCUAACACUGCCAAUGCCGGUCCCAAGCCCGGGUAAAAGUGGGGGGGGCGG | 0.11 |
| CCGCCUAACACUGCCAAUGCCGGUCCCAAGCCCGGGUAAAAGUGGCGGGGGCGG | 0.08 |
| CCGCCUAACACUGCCAAUGCCGGUCCCAAGCCCGGGUAAAAGUGGAGCGGGCGG | 0.15 |
| CCGCCUAACACUGCCAAUGCCGGUCCCAAGCCCGGGUAAAAGUGGAGAGGGCGG | 0.15 |
| CCGCCUAACACUGCCAAUGCCGGUCCCAAGCCCGGGUAAAAGUGGAGUGGGCGG | 0.12 |
| CCGCCUAACACUGGCAAUGCCGGUCCCAAGCCCGGGUAAAAGUGGAGGGGGCGG | 0.37 |
| CCGCCUAACACUGUCAAUGCCGGUCCCAAGCCCGGGUAAAAGUGGAGGGGGCGG | 0.88 |
| CCGCCUAACACUGACAAUGCCGGUCCCAAGCCCGGGUAAAAGUGGAGGGGGCGG | 0.19 |
| CCGCCUAACACUGCCAAUACCGGUCCCAAGCCCGGGUAAAAGUGGAGGGGGCGG | 0.8 |
| CCGCCUAACACUGCCAAUCCCGGUCCCAAGCCCGGGUAAAAGUGGAGGGGGCGG | 0.13 |
| CCGCCUAACACUGCCAAUUCCGGUCCCAAGCCCGGGUAAAAGUGGAGGGGGCGG | 0.99 |
| CCGCCUAACACUGCCAAUGCCGUUCCCAAGCCCGGGUAAAAGUGGAGGGGGCGG | 0.13 |
| CCGCCUAACACUGCCAAUGCCGCUCCCAAGCCCGGGUAAAAGUGGAGGGGGCGG | 0.07 |
| CCGCCUAACACUGCCAAUGCCGAUCCCAAGCCCGGGUAAAAGUGGAGGGGGCGG | 0.62 |
| CCGCCUAACACUGCUAAUGCCGGUCCCAAGCCCGGGUAAAAGUGGAGGGGGCGG | 0.89 |
| CCGCCUAACACUGCGAAUGCCGGUCCCAAGCCCGGGUAAAAGUGGAGGGGGCGG | 0.84 |
| CCGCCUAACACUGCAAAUGCCGGUCCCAAGCCCGGGUAAAAGUGGAGGGGGCGG | 0.85 |
| CCGCCUAACACUGCCAAUGCCGGUCCCAAGACCGGGUAAAAGUGGAGGGGGCGG | 0.04 |
| CCGCCUAACACUGCCAAUGCCGGUCCCAAGUCCGGGUAAAAGUGGAGGGGGCGG | 1.01 |
| CCGCCUAACACUGCCAAUGCCGGUCCCAAGGCCGGGUAAAAGUGGAGGGGGCGG | 0.16 |
| CCGCCUAACACUGCCAAUGCCGGUCCGAAGCCCGGGUAAAAGUGGAGGGGGCGG | 0.13 |

| Variant | self-cleavage |
| --- | --- |
| CCGCCUAACACUGCCAAUGCCGGUCCUAAGCCCGGGUAAAAGUGGAGGGGGCGG | 0.32 |
| CCGCCUAACACUGCCAAUGCCGGUCCAAAGCCCGGGUAAAAGUGGAGGGGGCGG | 0.38 |
| CCGCCUAACACUGCCAAUGCCGGUCCCAAGCCCGGGUAAAAGUGGAGGGGGAGG | 1.01 |
| CCGCCUAACACUGCCAAUGCCGGUCCCAAGCCCGGGUAAAAGUGGAGGGGGUGG | 1.02 |
| CCGCCUAACACUGCCAAUGCCGGUCCCAAGCCCGGGUAAAAGUGGAGGGGGGGG | 1.04 |
| CCGCCUAACACUCCCAAUGCCGGUCCCAAGCCCGGGUAAAAGUGGAGGGGGCGG | 0.03 |
| CCGCCUAACACUACCAAUGCCGGUCCCAAGCCCGGGUAAAAGUGGAGGGGGCGG | 0.24 |
| CCGCCUAACACUUCCAAUGCCGGUCCCAAGCCCGGGUAAAAGUGGAGGGGGCGG | 0.03 |
| CCGCCUAACACUGCCAAUGCCGGUCCCAAGCCCGGGUAAAAGUGGAGGGCGCGG | 1.04 |
| CCGCCUAACACUGCCAAUGCCGGUCCCAAGCCCGGGUAAAAGUGGAGGGAGCGG | 0.76 |
| CCGCCUAACACUGCCAAUGCCGGUCCCAAGCCCGGGUAAAAGUGGAGGGUGCGG | 1.04 |
| CCGCCUAACACUGCCAAUGCCGGUCUCAAGCCCGGGUAAAAGUGGAGGGGGCGG | 0.98 |
| CCGCCUAACACUGCCAAUGCCGGUCACAAGCCCGGGUAAAAGUGGAGGGGGCGG | 0.06 |
| CCGCCUAACACUGCCAAUGCCGGUCGCAAGCCCGGGUAAAAGUGGAGGGGGCGG | 0.13 |
| CCGCCUAACAUUGCCAAUGCCGGUCCCAAGCCCGGGUAAAAGUGGAGGGGGCGG | 0.93 |
| CCGCCUAACAAUGCCAAUGCCGGUCCCAAGCCCGGGUAAAAGUGGAGGGGGCGG | 0.85 |
| CCGCCUAACAGUGCCAAUGCCGGUCCCAAGCCCGGGUAAAAGUGGAGGGGGCGG | 0.73 |
| CCGCCUAACACUGCCAAUGCCGGUCCCAAGCCCGGGUAAAAGUGGAAGGGGCGG | 0.54 |
| CCGCCUAACACUGCCAAUGCCGGUCCCAAGCCCGGGUAAAAGUGGACGGGGCGG | 0.2 |
| CCGCCUAACACUGCCAAUGCCGGUCCCAAGCCCGGGUAAAAGUGGAUGGGGCGG | 0.47 |
| CCGCCUAACACUGCCAAUGCCGGUCCCAAGCCCGGGUAAAAGUGGAGGAGGCGG | 0.24 |
| CCGCCUAACACUGCCAAUGCCGGUCCCAAGCCCGGGUAAAAGUGGAGGUGGCGG | 0.27 |
| CCGCCUAACACUGCCAAUGCCGGUCCCAAGCCCGGGUAAAAGUGGAGGCGGCGG | 0.08 |
| CCGCCUAACACUGCCAAUGCCGGUACCAAGCCCGGGUAAAAGUGGAGGGGGCGG | 0.22 |
| CCGCCUAACACUGCCAAUGCCGGUGCCAAGCCCGGGUAAAAGUGGAGGGGGCGG | 0.13 |

| Variant | self-cleavage |
| --- | --- |
| CCGCCUAACACUGCCAAUGCCGGUUCCAAGCCCGGGUAAAAGUGGAGGGGGCGG | 0.94 |
| CCGCCUAACACUGCCAAUGCCGGUCCCAAGCCCGGGUAAAAGUGGAGGGGCCGG | 0.18 |
| CCGCCUAACACUGCCAAUGCCGGUCCCAAGCCCGGGUAAAAGUGGAGGGGACGG | 0.78 |
| CCGCCUAACACUGCCAAUGCCGGUCCCAAGCCCGGGUAAAAGUGGAGGGGUCGG | 0.37 |
| CCGCCUAACACUGCCAAUGCCCGUCCCAAGCCCGGGUAAAAGUGGAGGGGGCGG | 0.07 |
| CCGCCUAACACUGCCAAUGCCUGUCCCAAGCCCGGGUAAAAGUGGAGGGGGCGG | 0.57 |
| CCGCCUAACACUGCCAAUGCCAGUCCCAAGCCCGGGUAAAAGUGGAGGGGGCGG | 1.01 |
| CCGCCUAACACUGCCAAUGCCGGUCCCAAGCCCGGGUAAAAGUGGAGGGGGCAG | 0.95 |
| CCGCCUAACACUGCCAAUGCCGGUCCCAAGCCCGGGUAAAAGUGGAGGGGGCUG | 0.61 |
| CCGCCUAACACUGCCAAUGCCGGUCCCAAGCCCGGGUAAAAGUGGAGGGGGCCG | 0.13 |
| CCGCCUAACACUGCCAAUGCCGGUCCCAAGCCCGCGUAAAAGUGGAGGGGGCGG | 0.93 |
| CCGCCUAACACUGCCAAUGCCGGUCCCAAGCCCGUGUAAAAGUGGAGGGGGCGG | 0.91 |
| CCGCCUAACACUGCCAAUGCCGGUCCCAAGCCCGAGUAAAAGUGGAGGGGGCGG | 0.92 |
| CCGCCUAACACUGCCAAUGCCGGUCCCAAGCCGGGGUAAAAGUGGAGGGGGCGG | 0.09 |
| CCGCCUAACACUGCCAAUGCCGGUCCCAAGCCUGGGUAAAAGUGGAGGGGGCGG | 0.94 |
| CCGCCUAACACUGCCAAUGCCGGUCCCAAGCCAGGGUAAAAGUGGAGGGGGCGG | 0.14 |
| CCGCCUAACACUGCCAAUGCCGGUCCCAAGCUCGGGUAAAAGUGGAGGGGGCGG | 0.17 |
| CCGCCUAACACUGCCAAUGCCGGUCCCAAGCACGGGUAAAAGUGGAGGGGGCGG | 0.09 |
| CCGCCUAACACUGCCAAUGCCGGUCCCAAGCGCGGGUAAAAGUGGAGGGGGCGG | 0.16 |
| CCGCCUAACACUGCCAAUGCAGGUCCCAAGCCCGGGUAAAAGUGGAGGGGGCGG | 0.64 |
| CCGCCUAACACUGCCAAUGCUGGUCCCAAGCCCGGGUAAAAGUGGAGGGGGCGG | 1.02 |
| CCGCCUAACACUGCCAAUGCGGGUCCCAAGCCCGGGUAAAAGUGGAGGGGGCGG | 0.1 |
